Source: ChEMBL document CHEMBL1125678, “Quinazolineacetic acids and related analogues as aldose reductase inhibitors” (J Med Chem, 1991)

Assays:
[1] = system: Rattus norvegicus; experiment: In vivo inhibition of galactitol accumulation in the diaphragm of rats fed 20% galactose for 4 day at 99 mg/kg/day dose; NS = No Significant inhibition of polyol accumulation; type: functional, organism-based
Procedure, shortened: (§1)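 Male Sprague-Dawley rats (50–70 g) in groups of six were fed chow with 20% (w/w) galactose. Controls received 20% glucose instead. Test compound was mixed into the diet, and dose was calculated from actual food intake. Rats were killed by decapitation after 4 days. Result is % lowering of tissue galactitol versus galactose-fed controls, as the mean of six animals, compared by Dunnett's multiple comparison.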

[2] = target: Aldo-keto reductase family 1 member B1 (Bos taurus) (UniProt P16116); experiment: In vitro inhibition of aldose reductase in partially purified bovine lens preparation at a concentration of 4*10e -8M.
Procedure, shortened: (§2)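 Enzyme from bovine lens, partially purified by the cited method with the final chromatographic step omitted. DL-Glyceraldehyde was the substrate. Test compounds were run in duplicate at 1×10⁻⁵, 1×10⁻⁶, 1×10⁻⁷ or 4×10⁻⁸ M. Values are % inhibition of enzymatic activity.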

[3] = target: Aldo-keto reductase family 1 member B1 (Bos taurus) (UniProt P16116); experiment: in vitro inhibition of aldose reductase in partially purified bovine lens preparation at a concentration of 10e -6M.
[4] = target: Aldo-keto reductase family 1 member B1 (Bos taurus) (UniProt P16116); experiment: In vitro inhibition of aldose reductase in partially purified bovine lens preparation at a concentration of 10e -7M.; procedure, shortened: as §2
[5] = system: Rattus norvegicus; experiment: In vivo inhibition of galactitol accumulation in the sciatic nerve of rats fed 20% galactose for 4 day at 99 mg/kg/day dose; NS = No Significant inhibition of polyol accumulation; type: functional, organism-based
[6] = system: Rattus norvegicus; experiment: (§3) In vivo inhibition of galactitol accumulation in the sciatic nerve of rats fed 20% galactose for 4 day at 95 mg/kg/day dose; NS= No Significant inhibition of polyol accumulation; type: functional, organism-based
[7] = system: Rattus norvegicus; experiment: In vivo inhibition of galactitol accumulation in the diaphragm of rats fed 20% galactose for 4 day at 101 mg/kg/day dose; type: functional; procedure, shortened: as §1
[8] = target: Aldo-keto reductase family 1 member B1 (Bos taurus) (UniProt P16116); experiment: in vitro inhibition of Aldose reductase in partially purified bovine lens preparation at a concentration of 10e-6 M.
[9] = system: Rattus norvegicus; experiment: In vivo inhibition of galactitol accumulation in the diaphragm of rats fed 20% galactose for 4 day at 96 mg/kg/day dose; type: functional; procedure, shortened: as §1
[10] = system: Rattus norvegicus; experiment: In vivo inhibition of galactitol accumulation in the sciatic nerve of rats fed 20% galactose for 4 day at 96 mg/kg/day dose; NS = No Significant inhibition of polyol accumulation; type: functional, organism-based
[11] = system: Rattus norvegicus; experiment: In vivo inhibition of galactitol accumulation in the diaphragm of rats fed 20% galactose for 4 day at 102 mg/kg/day dose; type: functional; procedure, shortened: as §1
[12] = system: Rattus norvegicus; experiment: In vivo inhibition of galactitol accumulation in the diaphragm of rats fed 20% galactose for 4 day at 95 mg/kg/day dose; type: functional; procedure, shortened: as §1
[13] = system: Rattus norvegicus; experiment: In vivo inhibition of galactitol accumulation in the sciatic nerve of rats fed 20% galactose for 4 day at 95 mg/kg/day dose; type: functional
[14] = system: Rattus norvegicus; experiment: In vivo inhibition of galactitol accumulation in the diaphragm of rats fed 20% galactose for 4 day at 91 mg/kg/day dose; NS = No Significant inhibition of polyol accumulation; type: functional, organism-based; procedure, shortened: as §1
[15] = system: Rattus norvegicus; experiment: In vivo inhibition of galactitol accumulation in the sciatic nerve of rats fed 20% galactose for 4 day at 91 mg/kg/day dose; NS = No Significant inhibition of polyol accumulation; type: functional, organism-based; procedure, shortened: as §1
[16] = target: Aldo-keto reductase family 1 member B1 (Bos taurus) (UniProt P16116); experiment: In vitro inhibition of aldose reductase in partially purified bovine lens preparation at a concentration of 10e-6 M.; procedure, shortened: as §2
[17] = system: Rattus norvegicus; experiment: In vivo inhibition of galactitol accumulation in the sciatic nerve of rats fed 20% galactose for 4 day at 70 mg/kg/day dose; type: functional; procedure, shortened: as §1
[18] = system: Rattus norvegicus; experiment: In vivo inhibition of galactitol accumulation in the diaphragm of rats fed 20% galactose for 4 day at 70 mg/kg/day dose; type: functional; procedure, shortened: as §1
[19] = system: Rattus norvegicus; experiment: In vivo inhibition of galactitol accumulation in the diaphragm of rats fed 20% galactose for 4 day at 100 mg/kg/day dose; type: functional; procedure, shortened: as §1
[20] = system: Rattus norvegicus; experiment: In vivo inhibition of galactitol accumulation in the sciatic nerve of rats fed 20% galactose for 4 day at 100 mg/kg/day dose; type: functional; procedure, shortened: as §1
[21] = system: Rattus norvegicus; experiment: as §3; type: functional, organism-based; remark: listed apart in the source
[22] = target: Aldo-keto reductase family 1 member B1 (Bos taurus) (UniProt P16116); experiment: In vitro inhibition of Aldose reductase in partially purified bovine lens preparation at a concentration of 4*10e -8M.; procedure, shortened: as §2
[23] = system: Rattus norvegicus; experiment: In vivo inhibition of galactitol accumulation in the sciatic nerve of rats fed 20% galactose for 4 day at 101 mg/kg/day dose; NS = No Significant inhibition of polyol accumulation; type: functional, organism-based; procedure, shortened: as §1
[24] = target: Aldo-keto reductase family 1 member B1 (Bos taurus) (UniProt P16116); experiment: In vitro inhibition of Aldose reductase in partially purified bovine lens preparation at a concentration of 10e -7M.; procedure, shortened: as §2
[25] = target: Aldo-keto reductase family 1 member B1 (Bos taurus) (UniProt P16116); experiment: In vitro inhibition of aldose reductase in partially purified bovine lens preparation at a concentration of 10e -5M.; settings: in the assay text read “10e -6M” for “10e -5M”; procedure, shortened: as §2
[26] = system: Rattus norvegicus; experiment: In vivo inhibition of galactitol accumulation in the diaphragm of rats fed 20% galactose for 4 day at 94 mg/kg/day dose; NS = No Significant inhibition of polyol accumulation; type: functional, organism-based; procedure, shortened: as §1
[27] = system: Rattus norvegicus; experiment: In vivo inhibition of galactitol accumulation in the sciatic nerve of rats fed 20% galactose for 4 day at 94 mg/kg/day dose; NS = No Significant inhibition of polyol accumulation; type: functional, organism-based
[28] = system: Rattus norvegicus; experiment: In vivo inhibition of galactitol accumulation in the diaphragm of rats fed 20% galactose for 4 day at 101 mg/kg/day dose; NS = No Significant inhibition of polyol accumulation; type: functional, organism-based; procedure, shortened: as §1
[29] = system: Rattus norvegicus; experiment: In vivo inhibition of galactitol accumulation in the sciatic nerve of rats fed 20% galactose for 4 day at 96 mg/kg/day dose; type: functional

SMILES: Cc1c(C)n(Cc2ccc(Cl)c(Cl)c2)c(=O)n(CC(=O)O)c1=O
- Lowering [1]: Not significant
- inhibition [2]: 28%
- inhibition [3]: 83%
- inhibition [4]: 39%
- Lowering [5]: Not significant

SMILES: O=C(O)CN1CN(Cc2ccc(Cl)c(Cl)c2)C(=O)c2cc(Cl)ccc21
- Lowering [6]: Not significant
- inhibition [2]: 54%
- Lowering [7]: 29%
- inhibition [4]: 87%

SMILES: O=C(O)Cn1c(=O)n(Cc2ccc(Cl)c(Cl)c2)c(=O)c2c3c(sc21)CCCC3
- Lowering [1]: Not significant
- inhibition [2]: 63%
- inhibition [4]: 89%
- Lowering [5]: Not significant

SMILES: O=C(O)Cn1c(=O)c2ccccc2n1Cc1ccc(Br)cc1F
- inhibition [8]: 40%
- Lowering [9]: 24%
- Lowering [10]: Not significant

SMILES: O=C(O)Cn1c(=O)c2cc(Br)ccc2n(Cc2ccc(F)c(F)c2)c1=O
- Lowering [6]: Not significant
- inhibition [2]: 20%
- inhibition [4]: 30%
- Lowering [11]: 40%

SMILES: O=C(O)Cn1c(=O)c2cc(Cl)ccc2n(Cc2ccc(Cl)c(Cl)c2)c1=O
- Lowering [12]: 83%
- inhibition [2]: 29%
- inhibition [4]: 71%
- Lowering [13]: 72%

SMILES: O=C(O)Cn1c(C(F)(F)F)nc2ccc(Br)cc2c1=O
- Lowering [14]: Not significant
- Lowering [15]: Not significant
- inhibition [4]: 23%
- inhibition [16]: 45%

SMILES: O=C(O)Cn1c(=O)n(Cc2ccc(Cl)c(Cl)c2)c(=S)c2cc(Cl)ccc21
- inhibition [2]: 54%
- Lowering [17]: 28%
- inhibition [4]: 89%
- Lowering [18]: 50%

SMILES: O=C(O)Cn1c(=O)c2ccc(Cl)cc2n(Cc2ccc(Br)cc2F)c1=O
- Lowering [12]: 74%
- inhibition [2]: 55%
- inhibition [4]: 76%
- Lowering [13]: 42%

SMILES: O=C(O)Cn1c(=O)c2cc(Br)ccc2n(Cc2ccc(Br)cc2)c1=O
- inhibition [2]: 39%
- Lowering [19]: 36%
- inhibition [4]: 59%
- Lowering [20]: 24%

SMILES: O=C(O)Cn1c(=O)c2cc([N+](=O)[O-])ccc2n(Cc2ccc(Br)cc2F)c1=O
- Lowering [6]: Not significant
- inhibition [2]: 38%
- Lowering [21]: Not significant
- inhibition [4]: 71%

SMILES: O=C(O)Cn1c(=O)c2cc(Br)ccc2n(C(=O)c2ccccc2)c1=O
- Lowering [6]: Not significant
- Lowering [21]: Not significant
- inhibition [3]: 46%

SMILES: O=C(O)Cn1c2ccc([N+](=O)[O-])cc2c(=O)n1Cc1ccc(Br)cc1F
- inhibition [22]: 36%
- Lowering [23]: Not significant
- Lowering [7]: 22%
- inhibition [24]: 60%

SMILES: O=C(O)Cn1c(=O)[nH]c2ccc(Br)cc2c1=O
- inhibition [25]: 64%

SMILES: O=C(O)Cn1c(=O)c2cc(Cl)ccc2n(Cc2ccc(Br)cc2F)c1=S
- inhibition [2]: 24%
- Lowering [17]: 39%
- inhibition [4]: 70%
- Lowering [18]: 60%

SMILES: Cn1c(=O)n(CC(=O)O)c(=O)c2cc(Cl)ccc21
- inhibition [25]: 60%

SMILES: Cc1nc2ccc(Br)cc2c(=S)n1CC(=O)O
- Lowering [26]: Not significant
- Lowering [27]: Not significant
- inhibition [4]: 54%
- inhibition [16]: 88%

SMILES: O=C(O)Cn1c(=O)c2c(Cl)cccc2n(Cc2ccc(Br)cc2F)c1=O
- Lowering [6]: Not significant
- Lowering [12]: 46%
- inhibition [2]: 33%
- inhibition [4]: 70%

SMILES: O=C(O)Cn1c(=O)c2cc(Br)ccc2n(CCc2ccccc2)c1=O
- Lowering [6]: Not significant
- Lowering [21]: Not significant
- inhibition [25]: 34%

SMILES: O=C(O)Cn1c(=O)c2ccccc2n(-c2ccccc2)c1=O
- inhibition [25]: 45%

SMILES: COc1ccc(Cn2c(=O)n(CC(=O)O)c(=O)c3cc(Br)ccc32)cc1
- Lowering [6]: Not significant
- inhibition [2]: 11%
- Lowering [21]: Not significant
- inhibition [4]: 31%

SMILES: COc1ccc(Cn2c(=O)n(CC(=O)O)c(=O)c3cc(Br)ccc32)cc1Br
- Lowering [6]: Not significant
- inhibition [2]: 32%
- Lowering [11]: 24%

SMILES: O=C(O)CN1C(=O)c2cc(Cl)ccc2N(Cc2ccc(Br)cc2F)[S+]1[O-] (stereo not given)
- Lowering [6]: Not significant
- inhibition [2]: 8%
- Lowering [21]: Not significant
- inhibition [4]: 21%

SMILES: CCc1nc2ccc(Br)cc2c(=O)n1CC(=O)O
- Lowering [23]: Not significant
- inhibition [4]: 13%
- inhibition [16]: 57%
- Lowering [28]: Not significant

SMILES: C=CCn1c(=O)n(CC(=O)O)c(=O)c2cc(Br)ccc21
- Lowering [6]: Not significant
- Lowering [21]: Not significant
- inhibition [3]: 31%

SMILES: O=C(O)Cn1c(=O)c2cc(Br)ccc2n(Cc2ccc(Br)cc2F)c1=O
- inhibition [22]: 71%
- Lowering [9]: 76%
- inhibition [24]: 83%
- Lowering [29]: 60%

SMILES: COc1ccc2c(c1)c(=O)n(CC(=O)O)c(=O)n2Cc1ccc(Cl)c(Cl)c1
- inhibition [2]: 49%
- Lowering [19]: 70%
- inhibition [4]: 85%
- Lowering [20]: 63%

SMILES: O=C(O)Cn1c2ccccc2c(=O)n1Cc1ccc(Br)cc1F
- inhibition [22]: 28%
- Lowering [9]: 51%
- inhibition [24]: 42%
- Lowering [29]: 25%

SMILES: O=C(O)Cn1c(=O)c2cccc(F)c2n(Cc2ccc(Br)cc2F)c1=O
- Lowering [12]: 70%
- inhibition [2]: 53%
- inhibition [4]: 77%
- Lowering [13]: 49%

SMILES: O=C(O)Cn1c(=O)c2cc(Br)ccc2n(Cc2ccc(C(F)(F)F)cc2)c1=O
- Lowering [6]: Not significant
- Lowering [21]: Not significant
- inhibition [3]: 54%

SMILES: O=C(O)Cn1c2ccc(Cl)cc2c(=O)n1Cc1ccc(Cl)c(Cl)c1
- Lowering [23]: Not significant
- inhibition [2]: 34%
- inhibition [4]: 63%
- Lowering [28]: Not significant
